Assay results as given in ChEMBL document CHEMBL1122504, “Heterocyclic Quinones. 4. A new highly cytotoxic drug: 6,7-bis(1-aziridinyl)-5,8-quinazolinedione” (1983).

Tests used:
[1] = tested on: B16; test: MST of treated animal over control when administered at a dose of 2.5 mg/kg intraperitoneally on Q01Dx01 treatment schedule in B16 melanocarcinoma cell lines; type: functional, Mus musculus; details: route intraperitoneal
Method in brief: (§1)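 B16 melanocarcinoma: C57Bl/6 mice implanted sc with cell suspension on day 0; single ip dose in 0.15 M NaCl saline given on day 1. Median survival time was recorded in days, with toxicity taken as survivors on day 5. T/C% = treated MST/control MST × 100; >125% is considered significant.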

[2] = tested on: B16; test: Number of survivors of B16 melanocarcinoma cell line on day 5/ number of treated mice at a dose of 1 ip injection of 10 mg/kg on Q01Dx01 treatment schedule; 10/10; type: functional, Mus musculus; details: route intraperitoneal
[3] = tested on: B16; test: Number of survivors of B16 melanocarcinoma cell line on day 5/ number of treated mice at a dose of 1 ip injection of 2.5 mg/kg on Q01Dx01 treatment schedule; 10/10; type: functional, Mus musculus; details: route intraperitoneal
[4] = tested on: B16; test: Number of survivors of B16 melanocarcinoma cell line on day 5/ number of treated mice at a dose of 1 ip injection of 5 mg/kg on Q01Dx01 treatment schedule; 09/10; type: functional, Mus musculus; details: route intraperitoneal
[5] = tested on: B16; test: Median survival time of […] melanocarcinoma cell line after a dose of 10 mg/kg administered intraperitoneally on Q01Dx01 treatment schedule; type: functional, Mus musculus; details: route intraperitoneal; method in brief: as §1
[6] = tested on: L1210; test: Median survival time of L1210 cell line after a dose of 5 mg/kg administered intraperitoneally on Q01Dx05 treatment schedule; type: functional, Mus musculus; details: route intraperitoneal
Method in brief: (§2)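 L1210 leukaemia: DBA/2 mice inoculated ip with 10^5 cells on day 0, with ip drug in 0.15 M NaCl saline on the stated schedule. The read-out was median survival time in days, with toxicity taken as survivors on day 5. T/C% = treated MST/control MST × 100; >125% is considered significant.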

[7] = tested on: L1210; test: MST of treated animal over control when administered at a dose of 10 mg/kg intraperitoneally on Q01Dx02 treatment schedule in L1210 cell lines; type: functional, Mus musculus; details: route intraperitoneal; method in brief: as §2
[8] = tested on: L1210; test: MST of treated animal over control when administered at a dose of 10 mg/kg intraperitoneally on Q01Dx05 treatment schedule in L1210 cell lines; type: functional, Mus musculus; details: route intraperitoneal; method in brief: as §2
[9] = tested on: L1210; test: Median survival time of L1210 cell line after a dose of 10 mg/kg administered intraperitoneally on Q01Dx01 treatment schedule; type: functional, Mus musculus; details: route intraperitoneal; method in brief: as §2
[10] = tested on: L1210; test: Median survival time of L1210 cell line after a dose of 10 mg/kg administered intraperitoneally on Q01Dx05 treatment schedule; type: functional, Mus musculus; details: route intraperitoneal; method in brief: as §2
[11] = tested on: L1210; test: Median survival time of L1210 cell line after a dose of 15 mg/kg administered intraperitoneally on Q01Dx02 treatment schedule; type: functional, Mus musculus; details: route intraperitoneal; method in brief: as §2
[12] = tested on: L1210; test: Number of survivors of L1210 cell line on day 5/ number of treated mice at a dose of 1 i.p. injection of 20 mg/kg on Q01Dx01 treatment schedule; 10/10; type: functional, Mus musculus; details: route intraperitoneal
[13] = tested on: L1210; test: Number of survivors of L1210 cell line on day 5/ number of treated mice at a dose of 2 ip injection of 15 mg/kg on Q01Dx02 treatment schedule; 10/10; type: functional, Mus musculus; details: route intraperitoneal
[14] = tested on: L1210; test: Number of survivors of L1210 cell line on day 5/ number of treated mice at a dose of 2ip injection of 10 mg/kg on Q01Dx02 treatment schedule; 10/10; type: functional, Mus musculus
[15] = tested on: L1210; test: Number of survivors of L1210 cell line on day 5/ number of treated mice at a dose of 5ip injection of 5 mg/kg on Q01Dx05 treatment schedule; 10/10; type: functional, Mus musculus
[16] = tested on: P388; test: Number of survivors of P388 lymphocytic leukemia cell line on day 5/ number of treated mice at a dose of 3 ip injection of 10 mg/kg on Q04Dx03 treatment schedule; 10/10; type: functional, Mus musculus; details: route intraperitoneal
[17] = tested on: P388; test: Number of survivors of P388 lymphocytic leukemia cell line on day 5/ number of treated mice at a dose of 5 ip injection of 5 mg/kg on Q01Dx05 treatment schedule; 10/10; type: functional, Mus musculus; details: route intraperitoneal
[18] = tested on: P388; test: MST of treated animal over control when administered at a dose of 10 mg/kg perorally on Q01Dx07 treatment schedule; type: functional, Mus musculus; details: route oral
Method in brief: (§3)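 P388 leukaemia: DBA/2 mice inoculated with 10^6 cells on day 0; treatment began day 1 at the stated route and schedule. Drug was dissolved in 0.15 M NaCl saline. The read-out was median survival time (MST, days), with toxicity taken as survivors on day 5. T/C% = treated MST/control MST × 100; ≥125% is considered significant.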

[19] = tested on: P388; test: MST of treated animal over control when administered at a dose of 2.5 mg/kg intraperitoneally on Q01Dx09 treatment schedule; type: functional, Mus musculus; details: route intraperitoneal; method in brief: as §3
[20] = tested on: P388; test: MST of treated animal over control when administered at a dose of 5 mg/kg intravenously on Q01Dx01 treatment schedule; type: functional, Mus musculus; details: route intravenous; method in brief: as §3
[21] = tested on: P388; test: Number of survivors of P388 lymphocytic leukemia cell line on day 5/ number of treated mice at a dose of 1 i.p. injection of 10 mg/kg on Q01Dx01 treatment schedule; 10/10; type: functional, Mus musculus; details: route intraperitoneal
[22] = tested on: P388; test: Number of survivors of P388 lymphocytic leukemia cell line on day 5/ number of treated mice at a dose of 9 ip injection of 2.5 mg/kg on Q01Dx09 treatment schedule; 10/10; type: functional, Mus musculus; details: route intraperitoneal
[23] = tested on: P388; test: Median survival time of P388 lymphocytic leukemia cell line after a dose of 10 mg/kg administered intraperitoneally on Q01Dx05 treatment schedule; type: functional, Mus musculus; details: route intraperitoneal; method in brief: as §3
[24] = tested on: P388; test: Median survival time of P388 lymphocytic leukemia cell line after a dose of 10 mg/kg administered intraperitoneally on Q04Dx03 treatment schedule; type: functional, Mus musculus; details: route intraperitoneal; method in brief: as §3
[25] = tested on: P388; test: Median survival time of P388 lymphocytic leukemia cell line after a dose of 15 mg/kg administered intravenously on Q01Dx01 treatment schedule; type: functional, Mus musculus; details: route intravenous; method in brief: as §3
[26] = tested on: P388; test: Median survival time of P388 lymphocytic leukemia cell line after a dose of 15 mg/kg administered perorally on Q01Dx07 treatment schedule; type: functional, Mus musculus; details: route oral; method in brief: as §3
[27] = tested on: Sarcoma-180; test: Number of survivors of sarcoma 180 cell line on day 5/ number of treated mice at a dose of 1 ip injection of 20 mg/kg on Q01Dx01 treatment schedule; 10/10; type: functional, Mus musculus; details: route intraperitoneal
[28] = tested on: Salmonella typhimurium; test: Mutagenesis test was performed at 0.3 uM concentration in Salmonella Typhimurium TA 100; type: functional, Salmonella enterica subsp. enterica serovar Typhimurium
Method in brief: (§4)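 Salmonella typhimurium his auxotrophs TA98 and TA100 were tested by liquid suspension without metabolic activation. Overnight Oxoid nutrient broth cultures were subcultured, grown 2 h, then exposed to drug for 5 h. Cells were washed, resuspended to A650 2.50, and plated in top agar (0.6% agar, 0.6% NaCl). His+ revertants per plate were counted after 48 h at 37 °C; values are means of three assays.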

[29] = tested on: Salmonella typhimurium; test: Mutagenesis test was performed at 10 uM concentration in Salmonella Typhimurium TA 100; type: functional, Salmonella enterica subsp. enterica serovar Typhimurium; method in brief: as §4
[30] = tested on: Salmonella typhimurium; test: Mutagenesis test was performed at 40 uM concentration in Salmonella Typhimurium TA 100; type: functional, Salmonella enterica subsp. enterica serovar Typhimurium; method in brief: as §4
[31] = tested on: Salmonella typhimurium; test: Mutagenesis test was performed at 40 uM concentration in Salmonella Typhimurium TA 98; type: functional, Salmonella enterica subsp. enterica serovar Typhimurium; method in brief: as §4
[32] = tested on: Salmonella typhimurium; test: Mutagenesis test was performed at 4 uM concentration in Salmonella Typhimurium TA 98; type: functional, Salmonella enterica subsp. enterica serovar Typhimurium; method in brief: as §4

Structure (SMILES): O=C1C(N2CC2)=C(N2CC2)C(=O)c2ncncc21
- T/C [1]: 121%
- Toxicity Survivors [2]: 10
- Toxicity Survivors [3]: 10
- Toxicity Survivors [4]: 9
- MST [5]: 20.8 days
- MST [6]: 9.1 days
- T/C [7]: 104%
- T/C [8]: 69%
- MST [9]: 9.4 days
- MST [10]: 9.1 days
- MST [11]: 9 days
- Toxicity Survivors [12]: 10
- Toxicity Survivors [13]: 10
- Toxicity Survivors [14]: 10
- Toxicity Survivors [15]: 10
- Toxicity Survivors [16]: 10
- Toxicity Survivors [17]: 10
- T/C [18]: 100%
- T/C [19]: 128%
- T/C [20]: 103%
- Toxicity Survivors [21]: 10
- Toxicity Survivors [22]: 10
- MST [23]: 10.4 days
- MST [24]: 9.9 days
- MST [25]: 10.4 days
- MST [26]: 7.6 days
- Toxicity Survivors [27]: 10
- Revertants/plate [28]: 76
- Revertants/plate [29]: 97
- Revertants/plate [30]: 461
- Revertants/plate [31]: 334
- Revertants/plate [32]: 81
